Experimental data collected from several papers.
Protocols differ between the studies behind these lines.
Target: Histamine H3 receptor (HRH3, Homo sapiens, UniProt Q9Y5N1)

CCN(Cc1ccccc1C(F)(F)F)C(=O)C1CCN(S(=O)(=O)c2ccc3[nH]ncc3c2)CC1
inhibition (ligand displacement; radioligand; 10 µM): 6%

CCS(=O)(=O)c1cc2cc(C[C@](O)(CC(C)(C)c3ccc(F)cc3C(N)=O)C(F)(F)F)[nH]c2cn1
inhibition (ligand displacement; 10 µM): 11.7%

CN1CCN(CCCOc2ccc(=O)n(-c3ccc(Cl)c(Cl)c3)n2)CC1
inhibition (ligand displacement; 1 µM): 38.2%

N#Cc1cc(Cn2c(N3CCCC3)nc3ccccc32)ccc1F
inhibition (ligand displacement; 10 µM): 1.97%

CCN(CC)c1ccc(C2Nc3ccc(C(=O)c4ccccc4)cc3NC3=C2C(=O)CC(C)(C)C3)cc1 (stereo not drawn)
inhibition (ligand displacement; radioligand; 10 µM): 43%

CCCNc1nc2ccccc2n1Cc1ccc(Cl)cc1
inhibition (ligand displacement; 10 µM): -5.56%

O=C(c1ccc(F)cc1)N(Cc1ccccc1)C1CCCCC1
inhibition (cell-free assay; 10 µM): 15%

COc1ccc(-n2nc(OCCCN3CCCCC3)ccc2=O)cc1
inhibition (ligand displacement; 1 µM): 23.3%

CC(=O)Nc1ncc(CN2CCC[C@H](Cc3cc(C)nc(C)c3)C2)s1
inhibition (ligand displacement; 10 µM): 10.8%
